The source made the active and inactive calls. The rule behind the calls is not given here. Where a SMILES comes first, the peptide text is derived from it. The star is where a group is joined. Cbz = O=C(OCc1ccccc1)*; CH2F = FC*

The target in one data set is T1, Receptor-interacting serine/threonine-protein kinase 1 (Homo sapiens) (UniProt Q13546).
T1 sequence (whole entry): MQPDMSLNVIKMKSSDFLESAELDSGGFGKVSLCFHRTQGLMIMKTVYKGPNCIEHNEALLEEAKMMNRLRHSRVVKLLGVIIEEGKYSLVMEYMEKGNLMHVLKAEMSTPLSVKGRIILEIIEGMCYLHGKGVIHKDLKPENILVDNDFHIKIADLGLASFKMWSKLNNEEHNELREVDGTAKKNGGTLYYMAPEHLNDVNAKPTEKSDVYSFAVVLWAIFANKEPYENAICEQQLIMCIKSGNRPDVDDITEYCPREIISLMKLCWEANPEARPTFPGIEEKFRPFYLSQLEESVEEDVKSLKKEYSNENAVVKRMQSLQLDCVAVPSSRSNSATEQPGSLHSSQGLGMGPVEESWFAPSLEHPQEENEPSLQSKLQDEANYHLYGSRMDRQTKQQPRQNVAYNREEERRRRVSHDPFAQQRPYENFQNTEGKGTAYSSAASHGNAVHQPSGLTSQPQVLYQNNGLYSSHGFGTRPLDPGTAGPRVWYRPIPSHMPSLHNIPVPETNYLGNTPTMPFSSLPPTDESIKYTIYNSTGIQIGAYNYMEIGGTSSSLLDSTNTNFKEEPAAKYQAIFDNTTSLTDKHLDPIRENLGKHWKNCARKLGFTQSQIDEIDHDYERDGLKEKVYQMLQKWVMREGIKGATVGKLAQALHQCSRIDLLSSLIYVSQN
The experiment in a line: Inhibition of RIPK1 in human FADD-deficient Jurkat I 2.1 cells assessed as protection against TNFalpha-induced necroptosis by measuring remaining viable cells at 10 uM measured after 24 hrs by MTS assay relative to TNFalpha. The class given is cell-based.
Settings: not given
The method, boiled down:
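FADD-deficient Jurkat cells co-treated 24 h with 10 ng/ml human recombinant TNF-α and 10 μM compound; MTS viability normalized to DMSO control (100%); protection delta = viability with TNF-α plus compound minus viability with TNF-α alone (negative if toxic); n = 3.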
On the technique in general: Formazan colour is commonly taken as a measure of viable cells.
For `O=[N+]([O-])c1ccc2nc(NCc3ccccc3)[nH]c2c1`, the Activity came to 9%.

Regarding `CCOC(=O)CNc1nc2ccc([N+](=O)[O-])cc2[nH]1`, the Activity stood at 15.3%.

For `CCCCNc1nc2ccc(C(=O)NCCc3ccccc3)cc2[nH]1`, the Activity came to 2.6%.

With `CCCCNc1nc2ccc(Br)cc2[nH]1`, the Activity was determined as 7.3%.

Consider `COCCNc1nc2cccc([N+](=O)[O-])c2[nH]1`, for which the Activity is -2.3%.

For the molecule `CCCCNc1nc2ccc(-c3cccc(OC)c3)cc2[nH]1`, the Activity is -16.8%.

For `CCCCNc1nc2ccc([N+](=O)[O-])cc2s1`, the Activity was determined as 28%.

Take `O=[N+]([O-])c1ccc2nc(NC3CCCCC3)[nH]c2c1`: the Activity was 68.1%.

Consider `N#Cc1ccc(Nc2nc3ccc([N+](=O)[O-])cc3[nH]2)cc1`, for which the Activity is -31.4%.

`CCNc1nc2ccc(-c3cccc(OC)c3)cc2[nH]1`: the Activity was -12.8%.

Consider `COCCNc1nc2ccc([N+](=O)[O-])cc2[nH]1`, for which the Activity was 5.6%.

As for `C=CCNc1nc2ccc([N+](=O)[O-])cc2[nH]1`, the Activity amounted to 4.7%.

On to `CCCCNc1nc2ccc(C#N)cc2[nH]1`, for which the Activity was determined as 6.3%.

`CCCCNc1nc2ccc(I)cc2[nH]1`: the Activity is -16.3%.

Take `CCNC(=O)CNc1nc2ccc([N+](=O)[O-])cc2[nH]1`: the Activity was found to be 1.9%.

Turning to `CCCNc1nc2ccc([N+](=O)[O-])cc2[nH]1`, the Activity stood at 20%.

Turning to `CC(C)Nc1nc2ccc([N+](=O)[O-])cc2[nH]1`, the Activity is 16.2%.

Take `CCCCNc1nc2ccc(C(=O)NCc3ccccc3)cc2[nH]1`: the Activity came out at 5%.

For `COC(=O)c1cccc2nc(NC3CCCCC3)[nH]c12`, the Activity worked out at 21.7%.

`O=[N+]([O-])c1ccc(Nc2nc3ccc([N+](=O)[O-])cc3[nH]2)cc1`: the Activity turned out to be 3.6%.

In the case of `C#Cc1ccc2nc(NCCCC)[nH]c2c1`, the Activity was -21.3%.

Consider `O=[N+]([O-])c1ccc2sc(Cl)nc2c1`, for which the Activity worked out at 0.1%.

As to `CCCCNC(=O)CNc1nc2ccc([N+](=O)[O-])cc2[nH]1`, the Activity was 4.6%.

Consider `CCCCNc1nc2cccc([N+](=O)[O-])c2[nH]1`, for which the Activity stood at 1.2%.

Regarding `CCNc1nc2ccc(-c3cccc([N+](=O)[O-])c3)cc2[nH]1`, the Activity is -19.4%.

Regarding `CCCCCCNc1nc2ccc([N+](=O)[O-])cc2[nH]1`, the Activity turned out to be 23.6%.

For `CC(C)CNc1nc2ccc([N+](=O)[O-])cc2[nH]1`, the Activity was found to be 53.7%.

For `CCCCNc1nc2ccc(-c3cccs3)cc2[nH]1`, the Activity was -20.5%.

Take `CCNc1nc2ccc(Br)cc2[nH]1`: the Activity came to 10.4%.

For the molecule `Oc1ccc(-c2cc3cccnc3[nH]2)cc1`, the Activity is 57.9%.

Regarding `CCCCNc1nc2ccc(-c3cn(Cc4ccccc4)nn3)cc2[nH]1`, the Activity is -10.5%.

For `Cc1ccc2nc(NC3CCCCC3)[nH]c2c1`, the Activity turned out to be 7%.

Take `O=[N+]([O-])c1ccc2nc(Nc3ccccc3)[nH]c2c1`: the Activity was 41.9%.

Consider `C#CCNc1nc2ccc([N+](=O)[O-])cc2[nH]1`, for which the Activity came out at 3.4%.

Consider `O=[N+]([O-])c1cccc2nc(NC3CCCCC3)[nH]c12`, for which the Activity was 13%.

As to `CCNc1nc2ccc(-c3ccccc3Cl)cc2[nH]1`, the Activity was found to be 4.9%.

Turning to `CCCCNc1nc2ccc(C#C[Si](C)(C)C)cc2[nH]1`, the Activity is -18.5%.

For the molecule `Brc1ccc2nc(NC3CCCCC3)[nH]c2c1`, the Activity was found to be 43.7%.

Turning to `CCCCNc1nc2ccc(-n3cnnn3)cc2[nH]1`, the Activity is -1.32%.

On to `O=[N+]([O-])c1cccc2nc(Nc3ccccc3)[nH]c12`, for which the Activity is 0%.

For `O=[N+]([O-])c1cccc2nc(NCc3ccccc3)[nH]c12`, the Activity is 5.1%.

Turning to `O=[N+]([O-])c1ccc2nc(Nc3ccc(C(F)(F)F)cc3)[nH]c2c1`, the Activity was -30.8%.

For the molecule `CCCCNc1nc2cccc(C(=O)OC)c2[nH]1`, the Activity is 29.2%.

With `CCNc1nc2ccc([N+](=O)[O-])cc2[nH]1`, the Activity was determined as 6.4%.

Take `O=[N+]([O-])c1ccc2nc(Nc3ccc(Br)cc3)[nH]c2c1`: the Activity was -6.1%.

As to `CN(C)c1ccc(Nc2nc3ccc([N+](=O)[O-])cc3[nH]2)cc1`, the Activity was determined as 14%.

With `CCCCNc1nc2cc(C(F)(F)F)cc(Br)c2[nH]1`, the Activity was determined as 23.7%.

With `CCCCNc1nc2ccc(C(=O)NCCCc3ccccc3)cc2[nH]1`, the Activity was -3.6%.

For `CCCCCCCCNc1nc2ccc([N+](=O)[O-])cc2[nH]1`, the Activity amounted to 6.4%.

With `O=C(Nc1nc2ccc([N+](=O)[O-])cc2[nH]1)c1ccccc1`, the Activity is -21.3%.

As to `CCCCNc1nc2ccc(C(=O)OC)cc2[nH]1`, the Activity amounted to 2.9%.

Regarding `Clc1ccc2nc(NC3CCCCC3)[nH]c2c1`, the Activity stood at 38.2%.

With `CCCCNc1nc2ccc(-c3cccc([N+](=O)[O-])c3)cc2[nH]1`, the Activity was -20.6%.

For `CC(C)Nc1nc2cccc([N+](=O)[O-])c2[nH]1`, the Activity is 1%.

Another data set concerns Jurkat. Nature of the data set: Protection against TRAIL-induced apoptosis in human Jurkat assessed as increase in cell viability at 20 uM measured after 24 hrs by MTS assay. It is filed as functional, cell-based.
Settings: not given
Take `CC(C)[C@H](NC(=O)OCc1ccccc1)C(=O)N[C@@H](C)C(=O)N[C@@H](CC(=O)O)C(=O)CF` (Cbz-Val-Ala-Asp-CH2F): the result was inactive.

Tested on in a further data set: not listed separately
The experiment in a line: Cytotoxicity against human FADD-deficient Jurkat I 2.1 cells assessed as reduction in cell viability at >10 uM measured after 24 hrs by MTS assay. It is filed as cell-based. The following applies: jurkat i 2.1, 24 h.
Regarding `O=[N+]([O-])c1ccc2nc(NC3CCCCC3)[nH]c2c1`, the Activity result is “Toxic”.

For the molecule `CC(C)CNc1nc2ccc([N+](=O)[O-])cc2[nH]1`, the Activity result is listed as “Toxic”.

On to `O=[N+]([O-])c1ccc2nc(Nc3ccccc3)[nH]c2c1`, for which the Activity entry is given as “Toxic”.

The next data set relates to Jurkat. The experiment in a line: Protection against staurosporine-induced apoptosis in human Jurkat assessed as increase in cell viability at 20 uM measured after 24 hrs by MTS assay. It is filed as functional, cell-based.
Settings: not given
As for `CC(C)[C@H](NC(=O)OCc1ccccc1)C(=O)N[C@@H](C)C(=O)N[C@@H](CC(=O)O)C(=O)CF` (Cbz-Val-Ala-Asp-CH2F), the outcome was inactive.

The values above are taken from ChEMBL document CHEMBL4765378, “Discovery of simplified benzazole fragments derived from the marine benzosceptrin B as necroptosis inhibitors involving the receptor interacting protein Kinase-1” (Eur J Med Chem, 2020).
